# Measured values gathered from unrelated publications.
# Cell line: HeLa
# Read-out: cell growth or viability
Structure (SMILES),technique,time,IC50 [µM]
COc1cccc2c1C(=O)c1c(O)c3c(c(O)c1C2=O)C[C@@](O)(C(=O)CO)C[C@@H]3O[C@H]1C[C@H](N)[C@H](O)[C@H](C)O1,,,0.03
CC(C)CNC(=S)N/N=C/c1cccc2cc3ccccc3nc12,MTT,48 h,25.5
COc1ccc(-c2n(CCC(C)C)c3ccccc3[n+]2Cc2cc(OCCC(C)C)c3ccccc3c2OCCC(C)C)cc1,MTT,24 h,10.9
CCCNC(=S)N/N=C/c1cccc2cc3ccccc3nc12,MTT,48 h,36.2
O=C(Cn1cc(COc2ncnc3[nH]cnc23)nn1)Nc1ccc([N+](=O)[O-])cc1,MTT,,10.4
CCCCCCCCOc1cc(C(=O)C[n+]2cn(CCC(C)C)c3ccccc32)c(OCCCCCCCC)c2ccccc12,MTT,24 h,14.3
CN(C)c1cccc(Nc2nc(-c3ccncc3)nc3c2CNCC3)c1,MTT,,32.4
CC(C)CCOc1cc(C(=O)C[n+]2ccn(CCC(C)C)c2)c(OCCC(C)C)c2ccccc12,MTT,24 h,10.1
Fc1ccccc1Nc1nc(-c2ccncc2)nc2c1CNCC2,MTT,,> 100
CN1CCc2c(c3ccccc3n2Cc2ccc(C(=O)NO)cc2)C1,CCK-8,48 h,17.6
CC(=O)O[C@@]12CO[C@@H]1C[C@H](O)[C@@]1(C)C(=O)[C@H](O)C3=C(C)[C@@H](OC(=O)[C@H](O)[C@@H](NC(=O)OC(C)(C)C)c4ccccc4)C[C@@](O)([C@@H](OC(=O)c4ccccc4)[C@H]21)C3(C)C,MTT,48 h,60.7
CC(C)CCOc1cc(C[n+]2c(CO)n(CCC(C)C)c3ccccc32)c(OCCC(C)C)c2ccccc12,MTT,24 h,11.8
O=[N+]([O-])c1ccc(NC(=S)N/N=C/c2cccc3cc4ccccc4nc23)cc1,MTT,48 h,7.5
COc1ccc(CNC(=O)Cn2cc(COc3ncnc4[nH]cnc34)nn2)cc1,MTT,,29.6
CC(C)CCOc1cc(C(=O)C[n+]2cn(Cc3ccccc3)c3ccccc32)c(OCCC(C)C)c2ccccc12,MTT,24 h,14.8
CNc1cccc(Nc2nc(-c3ccncc3)nc3c2CNCC3)c1,MTT,,> 100
Cc1n(CCC(C)C)c2ccccc2[n+]1Cc1cc(OCCC(C)C)c2ccccc2c1OCCC(C)C,MTT,24 h,7.6
COc1cccc2c1C(=O)c1c(O)c3c(c(O)c1C2=O)C[C@@](O)(C(=O)CO)C[C@@H]3O[C@H]1C[C@H](N)[C@H](O)[C@H](C)O1,MTT,48 h,0.2
CN(C)C(=S)[N-]N=C(c1ccccn1)c1ccccn1.[O]=[V+]=[O],MTT,48 h,42.9
[Cl-].[Li+],MTT,,> 10000
COc1ccc(NC(=S)N/N=C/c2cccc3cc4ccccc4nc23)cc1,MTT,48 h,14.8
CCC(=CCc1c(O)cc2c(c1O)C(=O)C[C@@H](c1ccccc1O)O2)CC,MTT,48 h,51.3
CC(C)CCn1c[n+](CC(=O)c2cc(OC(C)C)c3ccccc3c2OC(C)C)c2ccccc21,MTT,24 h,12.9
C=C[C@]1(C)C=C2CC[C@H]3C(C)(C)CCC[C@]3(C)[C@H]2CC1,MTT,75 h,130
CCC(=CCc1c(O)cc2c(c1O)C(=O)CC(c1ccc(O)cc1)O2)CC (stereo in doubt),MTT,,19.1
O=C(Cn1cc(COc2ncnc3[nH]cnc23)nn1)Nc1ccc(O)cc1,MTT,,17.6
CN(C)C1CCc2[nH]c3c(C(N)=O)ccc(-c4ccccc4Cl)c3c2C1 (centres unmarked),,,0.19
COc1cccc2c1C(=O)c1c(O)c3c(c(O)c1C2=O)C[C@@](O)(C(=O)CO)C[C@@H]3O[C@H]1C[C@H](N)[C@H](O)[C@H](C)O1,MTT,,6.89
COc1cc(C(=O)C[n+]2cn(CCC(C)C)c3ccccc32)c(OC)c2ccccc12,MTT,24 h,17
